# Legend:
# [1] = test system: Bloodstream T. b. brucei (strain 427) cell line 449; test: Viability assay of bloodstream trypanosomes; type: cell-based; settings: Trypanosoma brucei, 24 h
# Outline: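 Bloodstream parasites at 5 × 10^5 cells/mL in HMI-9 with 10% FBS received test compound (5 μM final; nifurtimox 15 μM) or 1% DMSO, in triplicate, for 24 h at 37 °C and 5% CO2. Cells were diluted into PBS with 1% glucose, stained with propidium iodide (2 μg/mL) and counted by flow cytometry. Viability is the % of the DMSO-control cell count. EC50 came from 7-point curves (triplicates) fitted to a sigmoidal Hill equation; SD.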
# Bloodstream T. b. brucei [2] = test: Inhibition of glucose uptake; type: cell-based, Trypanosoma brucei brucei; settings: 30 min
# [3] = test system: murine macrophages (cell line J774); test: Viability assay of murine macrophages; type: cell-based; settings: murine macrophages vs T. b. brucei
# Outline: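 J774 murine macrophages were grown in DMEM with 10% FBS, penicillin and streptomycin at 37 °C in 5% CO2. Cells were exposed to 7 concentrations of test compound, each in triplicate, for 24 h, and viability was measured with WST-1 reagent as % of DMSO-treated control. EC50 was derived by fitting a sigmoidal Hill equation; SD.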
# Bloodstream T. b. brucei [4] = test: Glucose consumption; type: cell-based, Trypanosoma brucei brucei; settings: compound at its EC50, 4 h
# Outline: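 Bloodstream T. b. brucei were seeded at 5.3–5.8 × 10^6 parasites/mL in HMI-9 with 10% FBS (37 °C, 5% CO2). They were exposed for 4 h to test compound at a fixed concentration, or to suramin 78 nM, ebselen 5 μM, tri-thiazol 0.31 μM or 1% DMSO vehicle. Viable cells were counted in a Neubauer chamber, cells were spun down at 2000 g for 10 min, and supernatant glucose was measured on an analyzer. Consumption is given as g/L per million cells per hour; triplicates, SD.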
# [5] = test system: redox biosensor hGrx-roGFP2 in bloodstream T. b. brucei; test: Intracellular redox changes in T. brucei redox reporter cell line; type: cell-based, Trypanosoma brucei brucei; settings: for oxidation of the biosensor: 4 h, 0.54 μM 13, 1.49 μM 15, 78 nM suramin, 25 μM menadione
# Outline: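 The strain 427 line 449 bloodstream reporter line expresses hGrx-roGFP2, induced with 1 μg/mL oxytetracycline for 24 h. Parasites at 2 × 10^6/mL were treated for 4 h at 37 °C with test compound, 25 μM menadione, 78 nM suramin or 1% DMSO. A parallel sample then received 1 mM DTT for 15 min. Cells were stained with PI (2 μg/mL) and GFP (530/40 nm) was read on PI-negative cells by flow cytometry. Values are % biosensor reduction versus DMSO without DTT; triplicates, SD.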
smiles,measurement,setting,value
"CC1CS(=O)(=O)CCN1/N=C/c1ccc([N+](=O)[O-])o1 (centres unmarked) [NFX, nifurtimox]",EC50,[1]; read-out: EC50 against T. b. brucei,~10 µM
same,viability at 15 µM,[1]; read-out: Parasite survival,28.2 ± 5.5%
same,glucose uptake compared to vehicle treated cells,"Bloodstream T. b. brucei [2]; 5X EC50 (13 2.7 μM, 15 7.45 μM, nifurtimox 50 μM)",A similar outcome
same,selectivity index (SI),[3],~10
O=c1c2ccccc2[se]n1-c1ccccc1 [ebselen],reduction of glucose consumption vs vehicle,Bloodstream T. b. brucei [4],44%
same,anti-proliferative activity with respect to the DMSO control,Bloodstream T. b. brucei [4]; not statistically significant,some anti-proliferative activity
CC1=CC(=O)c2ccccc2C1=O [menadione],oxidation of the biosensor,[5],60%
same,reversal of biosensor oxidation by DTT,"[5]; after 4 h treatment, 15 min with 1 mM DTT",fully reversible
O=C(CCc1ccc(O)cc1)c1c(O)cc(O)cc1O [phloretin],reduction of glucose uptake,Bloodstream T. b. brucei [2]; 500 μM,63%
Cc1ccc(C(=O)Nc2ccc(S(=O)(=O)O)c3cc(S(=O)(=O)O)cc(S(=O)(=O)O)c23)cc1NC(=O)c1cccc(NC(=O)Nc2cccc(C(=O)Nc3cc(C(=O)Nc4ccc(S(=O)(=O)O)c5cc(S(=O)(=O)O)cc(S(=O)(=O)O)c45)ccc3C)c2)c1 [suramin],oxidation of the biosensor,[5],did not induce redox changes
same,capacity to metabolize glucose compared to the control condition,Bloodstream T. b. brucei [4]; vs DMSO,< 30%

# Source: PMC5565762 (International Journal for Parasitology: Drugs and Drug …, 2017)
